For assay [1], the system named is Protein-glutamine gamma-glutamyltransferase (Homo sapiens), P21980 [UNDEFINED MUTATION]. Nature of the assay: Effect on closed state of recombinant human TG2 V224 mutant at 500 uM after 1 hr by native PAGE analysis in presence of 1 mM MgCl2.
The test system is the same in assay [2]. Nature of the assay: Effect on open state of recombinant human TG2 V224 mutant at 500 uM after 1 hr by native PAGE analysis in presence of 1 mM MgCl2.
In assay [3] the target is T1, Protein-glutamine gamma-glutamyltransferase (Homo sapiens, UniProt P21980). Nature of the assay: Competitive inhibition of recombinant human TG2 V224 mutant deamidation activity using Cbz-Gln-Gly as substrate preincubated for 30 mins followed by substrate addition by Lineweaver-Burk plot analysis in presence of 5 mM Ca2+. The method in brief:
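Deamidation of Cbz-Gln-Gly by the V224 allele of human TG2 (0.5 μM) was read by a GDH-coupled assay at 5 mM Ca2+. Michaelis-Menten data were collected at several inhibitor levels, and Ki was derived from Lineweaver-Burk analysis.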

The target in assay [4] is T1, Protein-glutamine gamma-glutamyltransferase. Nature of the assay: Non-competitive inhibition of recombinant human TG2 V224 mutant deamidation activity using Cbz-Gln-Gly as substrate preincubated for 30 mins followed by substrate addition by GDH-coupled assay in presence of 5 mM Ca2+. The method in brief:
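V224 TG2 (0.5 μM) deamidation by GDH-coupled assay at 5 mM Ca2+. Rates measured across substrate concentrations at several inhibitor levels. Mode and Ki derived by Michaelis-Menten and Lineweaver-Burk analysis.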

Assay [5] relates to Protein-glutamine gamma-glutamyltransferase (Homo sapiens), P21980 [UNDEFINED MUTATION]. Nature of the assay: Activation of recombinant human TG2 V224 mutant deamidation activity using Cbz-Gln-Gly as substrate at 25 uM preincubated for 30 mins followed by substrate addition by GDH-coupled assay in presence of 0.6 mM Ca2+.
Assay [6] has the same test system. Nature of the assay: Effect on closed state of recombinant human TG2 V224 mutant at 100 uM after 1 hr by native PAGE analysis.
Assay [7] concerns the target T2, Protein-glutamine gamma-glutamyltransferase (Homo sapiens) (UniProt P21980).
T2 sequence (whole entry): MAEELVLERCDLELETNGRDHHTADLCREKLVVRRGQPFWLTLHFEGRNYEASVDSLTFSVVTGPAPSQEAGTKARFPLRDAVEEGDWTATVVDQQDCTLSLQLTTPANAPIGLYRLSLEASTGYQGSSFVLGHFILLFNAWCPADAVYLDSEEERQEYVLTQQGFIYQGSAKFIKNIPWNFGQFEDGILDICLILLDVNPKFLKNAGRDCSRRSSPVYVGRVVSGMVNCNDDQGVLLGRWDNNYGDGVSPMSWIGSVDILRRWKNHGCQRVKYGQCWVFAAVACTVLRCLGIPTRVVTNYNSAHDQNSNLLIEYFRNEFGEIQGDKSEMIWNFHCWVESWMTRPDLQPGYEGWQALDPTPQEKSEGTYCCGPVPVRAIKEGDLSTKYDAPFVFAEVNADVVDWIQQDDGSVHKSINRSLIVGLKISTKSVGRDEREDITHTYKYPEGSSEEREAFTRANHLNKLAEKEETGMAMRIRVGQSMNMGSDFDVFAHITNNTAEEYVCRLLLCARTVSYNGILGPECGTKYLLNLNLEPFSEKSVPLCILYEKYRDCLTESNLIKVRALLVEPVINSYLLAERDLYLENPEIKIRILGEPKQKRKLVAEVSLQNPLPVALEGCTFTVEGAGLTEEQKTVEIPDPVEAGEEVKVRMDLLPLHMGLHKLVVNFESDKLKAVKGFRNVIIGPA
Nature of the assay: Inhibition of wild type human TG2 deamidation activity using Cbz-Gln-Gly as substrate preincubated for 30 mins followed by substrate addition by GDH-coupled assay in presence of 5 mM Ca2+. The method in brief:
(§1)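 GDH-coupled deamidation with wild-type or truncated (1-466) TG2 at 0.5 μM enzyme and 5 mM Ca2+. Activity normalized to each protein's own maximum.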

Assay [8] concerns Protein-glutamine gamma-glutamyltransferase (Homo sapiens), P21980 [UNDEFINED MUTATION]. Nature of the assay: Inhibition of human TG2 E396Q/N398S/D400N mutant deamidation activity using Cbz-Gln-Gly as substrate preincubated for 30 mins followed by substrate addition by GDH-coupled assay in presence of 5 mM Ca2+.
The test system is the same in assay [9]. Nature of the assay: Activation of recombinant human TG2 V224 mutant deamidation activity using Cbz-Gln-Gly as substrate preincubated for 30 mins followed by substrate addition by GDH-coupled assay in presence of 0.5 to 0.7 mM Ca2+.
Assay [10] shares this test system. Nature of the assay: Inhibition of human TG2 E447Q/E451Q/E452Q/E454Q mutant deamidation activity using Cbz-Gln-Gly as substrate preincubated for 30 mins followed by substrate addition by GDH-coupled assay in presence of 5 mM Ca2+.
The target in assay [11] is T2, Protein-glutamine gamma-glutamyltransferase (Homo sapiens). Nature of the assay: Activation of extracellular TG2 transamidating activity in human WI38 cells assessed as incorporation of 5-BP into fibronectin at 10 uM preincubated for 30 mins followed by 5-BP addition measured after 3 hrs by DAPI staining-based confocal fluorescence microscopic analysis. It is filed as cell-based. To be noted: WI-38. In outline:
(§2)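 WI-38 fibroblasts grown to confluence, pre-incubated 30 min with vehicle (1% DMSO) or compound, then incubated with 200 μM 5-(biotinamido)-pentylamine for 3 h. Cells fixed and stained to image 5-BP incorporation into extracellular matrix proteins as a measure of TG2 transamidation. Five images sampled per well.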

Assay [12] has the same target. Nature of the assay: Activation of extracellular TG2 transamidating activity in human WI38 cells assessed as incorporation of 5-BP into fibronectin at 1 uM preincubated for 30 mins followed by 5-BP addition measured after 3 hrs by DAPI staining-based confocal fluorescence microscopic analysis. The format is cell-based. To be noted: WI-38. In outline:
as §2

Assay [13] has the same target. Nature of the assay: Inhibition of human TG2 truncated (1 to 466 amino acid residues) mutant at 15 uM in presence of 5 mM Ca2+. In outline: as §1
Assay [14] deals with T3, Protein-glutamine gamma-glutamyltransferase (Homo sapiens), P21980 [R580A].
T3 sequence (whole entry): T2 sequence (whole entry) with R580A
Nature of the assay: Activation of recombinant human TG2 R580A mutant deamidation activity using Cbz-Gln-Gly as substrate at 10 uM preincubated for 30 mins followed by substrate addition by GDH-coupled assay in presence of 3 mM Ca2+/500 uM GMP-PNP. The method in brief: (§3)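 GDH-coupled deamidation assay comparing wild-type and R580A TG2 at 0.5 μM enzyme and 3 mM Ca2+, with and without GMP-PNP.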

Assay [15] has as its system Protein-glutamine gamma-glutamyltransferase (Homo sapiens), P21980 [UNDEFINED MUTATION]. Nature of the assay: Activation of recombinant human TG2 V224 mutant deamidation activity using Cbz-Gln-Gly as substrate at 15 uM preincubated for 30 mins followed by substrate addition by GDH-coupled assay in presence of 0.6 mM Ca2+.
Assay [16] has the same test system. Nature of the assay: Effect on open state of recombinant human TG2 V224 mutant at 100 uM after 1 hr by native PAGE analysis.
Assay [17] relates to T3, Protein-glutamine gamma-glutamyltransferase (Homo sapiens), P21980 [R580A]. Nature of the assay: Inhibition of recombinant human TG2 R580A mutant deamidation activity using Cbz-Gln-Gly as substrate at 10 uM preincubated for 30 mins followed by substrate addition by GDH-coupled assay in presence of 3 mM Ca2+. In outline:
as §3

In assay [18] the test system is Protein-glutamine gamma-glutamyltransferase (Homo sapiens), P21980 [UNDEFINED MUTATION]. Nature of the assay: Activation of recombinant human TG2 V224 mutant transamidating activity assessed as 5-BP incorporation into immobilized N-N-dimethylcasein at 15 uM preincubated for 30 mins followed by 5-BP addition measured after 1 hr by streptavidin-based microtiter plate assay in presence of 0.6 mM Ca2+/100 uM GMP-PNP. The method in brief: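 Transamidation microtiter assay: 5-BP incorporated into immobilized N,N-dimethylcasein by V224 TG2 at 0.6 mM Ca2+ plus 100 μM GMP-PNP, with incorporated biotin quantified with streptavidin.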

Assay [19] addresses T2, Protein-glutamine gamma-glutamyltransferase (Homo sapiens). Nature of the assay: Inhibition of wild type human TG2 at 15 uM in presence of 5 mM Ca2+. The method in brief:
as §1

Numbering of substitutions follows the chain as printed. pKi: −log10 of the molar value. Calls of active or inactive are those of the source. The calls are words filed in the database; no cut-off is given here.

For `Nc1nc2c(ncn2[C@@H]2O[C@H](COP(=O)(O)OP(=O)(O)NP(=O)(O)O)[C@@H](O)[C@H]2O)c(=O)[nH]1` [PHOSPHOAMINOPHOSPHONIC ACID GUANYLATE ESTER], the outcome in [1] and in [2] was inactive. Further, in [3], the negative-log Ki (pKi) – broadly, −log10 of the Ki, conventionally taken in molar units – was 4.57.

As for `O=C(/C=C1/C(=O)N(c2ccccc2)c2cccc(Cl)c21)c1cccnc1`, the negative-log Ki (pKi) in [4] was 5.04. The outcome in assay [5] was Active.

Consider `COc1ccccc1C(=O)/C=C1/C(=O)Nc2cccc(Cl)c21`, for which, in assay [4], the pKi was 5.48. In addition, the result in assay [6], in [11] and in assay [16] was inactive. Moreover, the inhibition result in assay [7], in [8], in assay [13], in assay [17] and in [19] was “Active” in each case. Also, the outcome in [9], in assay [12], in assay [14], in assay [15] and in assay [18] was Active. For the same compound, the inhibition entry in [10] was “inactive”.

With `O=C1Nc2cccc(Cl)c2/C1=C\C(=O)c1ccc(Cl)cc1`, in assay [4], the negative-log Ki (pKi) is 4.33. Besides, the result in assay [11] was inactive. For the same compound, the outcome in [12] was Active.

Consider `O=C1Nc2ccccc2/C1=C\C(=O)c1cccnc1`, for which the negative logarithm of the Ki (pKi) in assay [4] was 4.07.
